Source: ChEMBL document CHEMBL1132342, “Novel hypotensive agents from Verbesina caracasana. 6. Synthesis and pharmacology of caracasandiamide” (1999)
“And” between values parts separate entries of the source, which are not always exact repeats. Equal values may be shown once.

Assays:
[1] = test system: Rattus norvegicus; assay: Change in systolic blood pressure after iv administration of 1600 ug/Kg compound (treatment with papaverine(1 mg/Kg/min, iv)in anesthetized rats; assay type: functional, Artery
How it was run: (§1)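 Urethane-anesthetized male Wistar rats, 6 per group, received iv doses of 200-1600 µg/kg (ratio 2.0) given alone or under a pretreatment. Pretreatments were continuous iv papaverine infusion (1 mg/kg/min), reserpine 5 mg/kg/day ip for 2 days, or hexamethonium 5 mg/kg iv. Peak changes in femoral arterial BP and HR were recorded; values are mean ± SE.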

[2] = test system: Rattus norvegicus; assay: Change in heart rate after iv administration of 1600 ug/Kg in the presence of acetylcholine (agonist) in anesthetized rats; assay type: functional
How it was run: (§2)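 Urethane-anesthetized male Wistar rats (16 rats, two equal groups) received 400 or 1600 µg/kg compound iv. Cardiovascular responses to iv agonist boluses (noradrenaline 1 µg/kg, acetylcholine 2.50 µg/kg, adrenaline, isoprenaline) were measured before and after compound dosing. Peak responses are given as mean ± SE; p < 0.05 versus control mean.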

[3] = test system: Rattus norvegicus; assay: Change in diastolic blood pressure after iv administration of 400 ug/Kg in the presence of noradrenaline (agonist) in anesthetized rats; assay type: functional, Artery; how it was run: as §2
[4] = test system: Rattus norvegicus; assay: Change in heart rate after iv administration of 4.12 uM/kg in anesthetized rats; assay type: functional
[5] = test system: Rattus norvegicus; assay: Change in respiratory frequency after iv administration of 1600 ug/Kg in anesthetized rats; assay type: functional
How it was run: (§3)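 Male Wistar rats (299 ± 3 g) were anesthetized with ethylurethane ip, tracheally cannulated and breathing spontaneously, at 37 °C, and stabilized for 60 min. Doses of 50-3200 µg/kg (ratio 2.0) in saline were injected by femoral vein, 50 µL each. Recordings: femoral arterial BP, electromagnetic abdominal-aortic flow, SV from integrated pulsatile flow, polygraphic RF. Peak changes, mean ± SE, n = 12 (n = 7 at 3200).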

[6] = test system: Rattus norvegicus; assay: Change in systolic blood pressure after iv administration of 400 ug/Kg in anesthetized rats; assay type: functional, Artery
How it was run: (§4)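 Urethane-anesthetized (10% w/v, […] ip in saline) adult male Wistar rats, trachea cannulated, breathing spontaneously, 37 °C. Femoral artery catheter for blood pressure, femoral vein for dosing. Sequential iv doses 50–3200 µg/kg (ratio 2.0) in saline, each given after parameters returned to baseline. Peak changes recorded; means ± SE, n = 12 (n = 7 at 3200 µg/kg).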

[7] = test system: Rattus norvegicus; assay: Change in heart rate after iv administration of 1600 ug/Kg in the presence of isoprenaline (agonist) in anesthetized rats; assay type: functional; how it was run: as §2
[8] = test system: Rattus norvegicus; assay: Change in heart rate after iv administration of 800 ug/kg compound (treatment with papaverine(1 mg/kg/min, iv))in anesthetized rats; assay type: functional; how it was run: as §1
[9] = test system: Rattus norvegicus; assay: Change in stroke volume after iv administration of 50 ug/Kgg in anesthetized rats; assay type: functional; how it was run: as §3
[10] = test system: Rattus norvegicus; assay: Maximum rate of rise of the left ventricular isovolumetric pressure was measured after iv administration of 800 ug/Kg compound (treatment with papaverine(1 mg/Kg/min, iv)in anesthetized rats; assay type: functional, Heart left ventricle
How it was run: (§5)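 Anesthetized rats, n = 6 per group, received iv doses of 200–1600 µg/kg (ratio 2.0) either alone (control) or under pretreatment: continuous iv papaverine infusion 1 mg/kg/min, reserpine 5 mg/kg/day ip for 2 days, or hexamethonium 5 mg/kg iv. Peak changes in BP, heart rate and dP/dt recorded; means ± SE, p < 0.05 versus control.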

[11] = test system: Rattus norvegicus; assay: Change in heart rate after iv administration of 800 ug/Kg compound (treatment with hexamethonium (5 mg/Kg, iv)in anesthetized rats; assay type: functional; how it was run: as §1
[12] = test system: Rattus norvegicus; assay: Maximum rate of rise of the left ventricular isovolumetric pressure was measured after iv administration of 400 ug/Kg in anesthetized rats; assay type: functional, Heart left ventricle; how it was run: as §4
[13] = test system: Rattus norvegicus; assay: Maximum rate of rise of the left ventricular isovolumetric pressure after iv administration of 1600 ug/Kg compound (treatment with reserpine(5 mg/kg/day for 2 days, ip)in anesthetized rats; assay type: functional, Heart left ventricle; how it was run: as §5
[14] = test system: Rattus norvegicus; assay: Change in heart rate after iv administration of 400 ug/kg compound (treatment with hexamethonium (5 mg/kg, iv))in anesthetized rats; assay type: functional; how it was run: as §1
[15] = test system: Rattus norvegicus; assay: Change in heart rate after iv administration of 400 ug/Kg in anesthetized rats; assay type: functional
How it was run: (§6)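 Adult male Wistar rats under ip ethylurethane (10% w/v in saline, 1 mL/kg) with tracheal cannula and spontaneous breathing, kept at 37 °C. Arterial BP was recorded by femoral artery catheter; compound in saline (50 µL) was given via femoral vein at 50–3200 µg/kg, ratio 2.0. Peak change is given as mean ± SE, n = 12 (n = 7 at 3200 µg/kg).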

[16] = test system: Rattus norvegicus; assay: Change in diastolic blood pressure after iv administration of 800 ug/Kg in anesthetized rats; assay type: functional, Artery; how it was run: as §6
[17] = test system: Rattus norvegicus; assay: Change in systolic blood pressure after iv administration of 400 ug/Kg compound (treatment with hexamethonium (5 mg/Kg, iv)in anesthetized rats; assay type: functional, Artery; how it was run: as §1
[18] = test system: Rattus norvegicus; assay: Change in systolic blood pressure after iv administration of 50 ug/Kg in anesthetized rats; assay type: functional, Artery; how it was run: as §4
[19] = test system: Rattus norvegicus; assay: Maximum rate of rise of the left ventricular isovolumetric pressure was measured after iv administration of 1600 ug/Kg in the presence of noradrenaline (agonist) in anesthetized rats; assay type: functional, Heart left ventricle
How it was run: (§7)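 Anesthetized male Wistar rats, two groups of 8, received 400 or 1600 µg/kg iv. Before and after this dose, iv agonist challenges were given: noradrenaline 1 µg/kg, adrenaline, acetylcholine 2.50 µg/kg, or isoprenaline. Systolic/diastolic BP, heart rate and dP/dt responses were recorded before (control) and after dosing; significance was set at p < 0.05 versus control.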

[20] = test system: Rattus norvegicus; assay: Maximum rate of rise of the left ventricular isovolumetric pressure was measured after iv administration of 1600 ug/Kg in the presence of adrenaline (agonist) in anesthetized rats; assay type: functional, Heart left ventricle; how it was run: as §7
[21] = test system: Rattus norvegicus; assay: Maximum rate of rise of the left ventricular isovolumetric pressure was measured after iv administration of 400 ug/Kg in the presence of acetylcholine (agonist) in anesthetized rats; assay type: functional, Heart left ventricle; how it was run: as §7
[22] = test system: Rattus norvegicus; assay: Change in stroke volume after iv administration of 400 ug/Kg in anesthetized rats; assay type: functional; how it was run: as §3
[23] = test system: Rattus norvegicus; assay: Maximum rate of rise of the left ventricular isovolumetric pressure was measured after iv administration of 200 ug/Kg in anesthetized rats; assay type: functional, Heart left ventricle; how it was run: as §4
[24] = test system: Rattus norvegicus; assay: Maximum rate of rise of the left ventricular isovolumetric pressure was measured after iv administration of 1600 ug/Kg compound (treatment with papaverine(1 mg/Kg/min, iv)in anesthetized rats; assay type: functional, Heart left ventricle; how it was run: as §5
[25] = test system: Rattus norvegicus; assay: Change in respiratory frequency after iv administration of 50 ug/Kg in anesthetized rats; assay type: functional; how it was run: as §3
[26] = test system: Rattus norvegicus; assay: Change in respiratory frequency after iv administration of 3200 ug/Kg in anesthetized rats; assay type: functional; how it was run: as §3

SMILES: COc1ccc(C2C(c3ccc(OC)c(OC)c3)[C@H](C(=O)NCCCC/N=C(\N)NCC=C(C)C)[C@@H]2C(=O)NCCCC/N=C(\N)NCC=C(C)C)cc1OC (stereo partly drawn) [CARACASANDIAMIDE]
- BP [1]: -33 mmHg
- Heart rate [2]: -34 beats min-1
- BP [3]: 15 mmHg
- Heart rate [4]: -35 beats min-1
- Change in respiratory frequency [5]: -61 beats min-1 and -64%
- BP [6]: -20 mmHg
- Change in BP [6]: -19%
- Heart rate [7]: 79 beats min-1
- Heart rate [8]: -17 beats min-1
- Stroke volume [9]: 73 µL
- dP/dt [10]: 2967 mmHg s-1
- Heart rate [11]: -57 beats min-1
- Change in dP/dt [12]: 43%
- dP/dt [12]: 2615 mmHg s-1
- dP/dt [13]: 1238 mmHg s-1
- Heart rate [14]: -46 beats min-1
- Change in heart rate [15]: -4%
- Heart rate [15]: -16 beats min-1
- BP [16]: -31 mmHg
- Change in BP [16]: -40%
- BP [17]: -41 mmHg
- BP [18]: 17 mmHg
- Change in BP [18]: 16%
- dP/dt [19]: 2225 mmHg s-1
- dP/dt [20]: 2739 mmHg s-1
- dP/dt [21]: -5820 mmHg s-1
- Change in stroke volume [22]: -23%
- Stroke volume [22]: -46 µL
- Change in dP/dt [23]: 22%
- dP/dt [23]: 1369 mmHg s-1
- dP/dt [24]: 3321 mmHg s-1
- Change in respiratory frequency [25]: 5 beats min-1 and 5%
- Change in respiratory frequency [26]: -67 beats min-1 and -70%
